Laboratory results reported in ChEMBL document CHEMBL1770125, “Amodiaquine analogues containing NO-donor substructures: synthesis and their preliminary evaluation as potential tools in the treatment of cerebral malaria” (Eur J Med Chem, 2011).
Active and inactive are the calls of the source. The rule behind the calls is not given here.

Tests used:
[1] = system: Plasmodium falciparum; assay: Antiplasmodial activity against chloroquine-resistant Plasmodium falciparum W2 assessed as inhibition of parasite LDH activity after 72 hrs by spectrophotometry; type: functional, organism-based; details: W2, 72 h
Outline: (§1)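 Asynchronous cultures (1-1.5% parasitemia, 1% final haematocrit) in human A+ RBCs were grown in RPMI 1640 with 1% AlbuMax, hypoxanthine, HEPES and glutamine, at 37 °C under 1% O₂/5% CO₂. IC50 is the mean±SD of ≥3 experiments.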

[2] = organism: Rattus norvegicus; assay: Vasodilatory activity in pre-contracted Wistar rat aortic rings; type: functional, Aorta
Outline: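 Aortic strips, endothelium removed, from male Wistar rats (180-200 g) were held in Krebs-bicarbonate at 37 °C, pH 7.4, gassed with 95% O₂/5% CO₂. After 90 min equilibration they were contracted with 1 μM phenylephrine. Cumulative concentration-response curves were run at plateau, with isometric recording. EC50 is the mean of ≥5 determinations.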

[3] = system: Plasmodium falciparum; assay: Antiplasmodial activity against chloroquine-sensitive Plasmodium falciparum D10 assessed as inhibition of parasite LDH activity after 72 hrs by spectrophotometry; type: functional, organism-based; details: D10, 72 h; outline: as §1
[4] = organism: Rattus norvegicus; assay: Vasodilatory activity in pre-contracted Wistar rat aortic rings in presence of 1 uM ODQ; type: functional, Aorta
Outline: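 Endothelium-denuded aortic strips from male Wistar rats (180-200 g) were kept in Krebs-bicarbonate at 37 °C, pH 7.4. ODQ at 1 μM was added 5 min before contraction with 1 μM phenylephrine. Cumulative relaxation curves were recorded isometrically. EC50 is the mean of ≥5 determinations.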

[5] = system: Plasmodium berghei; assay: Antiplasmodial activity against Plasmodium berghei ANKA infected in C57BL/6 mouse assessed as reduction in parasitemia at 1 mg, ip daily for 5 days measured after 72 hrs relative to control; type: functional, organism-based
[6] = system: Plasmodium berghei; assay: Antiplasmodial activity against Plasmodium berghei ANKA infected in C57BL/6 mouse assessed as reduction in parasitemia at 1.4 mg, ip daily for 5 days measured after 72 hrs relative to control; type: functional, organism-based
Outline: (§2)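 C57BL/6 mice aged 6-8 weeks were infected ip with 1x10⁶ PbA-GFP parasitized red blood cells. Parasitemia, motor behaviour, rectal temperature and weight were checked from day 5. Treatment began at late-stage CM, defined by neurological signs (ataxia, paralysis, poor righting, seizures, roll-over, coma). Doses were 100 μL ip daily for 5 days: 1.4 mg in 20% DMSO/20% PEG400/60% saline, 1.15 mg in saline.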

[7] = system: Plasmodium berghei; assay: Antiplasmodial activity against Plasmodium berghei ANKA infected in C57BL/6 mouse assessed as reduction in parasitemia at 1.15 mg, ip daily for 5 days measured after 72 hrs relative to control; type: functional, organism-based; outline: as §2
[8] = system: Plasmodium berghei; assay: Antiplasmodial activity against Plasmodium berghei ANKA infected in C57BL/6 mouse assessed as mouse survival at 1.4 mg, ip daily for 5 days relative to control; type: functional; outline: as §2
[9] = system: Plasmodium berghei; assay: Antiplasmodial activity against Plasmodium berghei ANKA infected in C57BL/6 mouse assessed as reduction in parasitemia at 1 mg, ip daily for 5 days measured upto 24 hrs relative to control; type: functional; parameters: scale not given: the % may be the effect or the level left
[10] = system: Plasmodium berghei; assay: Antiplasmodial activity against Plasmodium berghei ANKA infected in C57BL/6 mouse assessed as reduction in parasitemia at 1.4 mg, ip daily for 5 days measured upto 24 hrs relative to control; type: functional; parameters: scale not given: the % may be the effect or the level left; outline: as §2
[11] = system: Plasmodium berghei; assay: Antiplasmodial activity against Plasmodium berghei ANKA infected in C57BL/6 mouse assessed as mouse survival at 1 mg, ip daily for 5 days relative to control; type: functional
[12] = system: Plasmodium berghei; assay: Antiplasmodial activity against Plasmodium berghei ANKA infected in C57BL/6 mouse assessed as mouse survival 1.15 mg, ip daily for 5 days relative to control; type: functional, organism-based; outline: as §2
[13] = system: Plasmodium berghei; assay: Antiplasmodial activity against Plasmodium berghei ANKA infected in C57BL/6 mouse assessed as reduction in parasitemia at 1.15 mg, ip daily for 5 days measured upto 24 hrs relative to control; type: functional, organism-based; outline: as §2
[14] = Rattus norvegicus, Aorta, read-out: EC50

| SMILES | IC50 [1] | EC50 [2, 14] | IC50 [3] | EC50 [4, 14] | also measured |
| --- | --- | --- | --- | --- | --- |
| O=[N+]([O-])OCCN1CCN(Cc2cc(Nc3ccnc4cc(Cl)ccc34)ccc2O)CC1 | 138 nM | 120 nM | 55 nM | 6500 nM | – |
| O=[N+]([O-])OCCCNCc1cc(Nc2ccnc3cc(Cl)ccc23)ccc1O | 62 nM | 420 nM | 27 nM | 11000 nM | – |
| O=[N+]([O-])OCCCN1CCN(Cc2cc(Nc3ccnc4cc(Cl)ccc34)ccc2O)CC1 | 34 nM | 79 nM | 18 nM | 3600 nM | – |
| CCN(CC)Cc1cc(Nc2ccnc3cc(Cl)ccc23)ccc1O.Cl | 16 nM | – | 12 nM | – | EC50 [2]: Not Active; Activity [5]: Active; EC50 [4]: Not Active |
| CCNCCCCCCO[N+](=O)[O-] | > 5000 nM | – | > 5000 nM | – | – |
| O=[N+]([O-])OCCC1CCN(Cc2cc(Nc3ccnc4cc(Cl)ccc34)ccc2O)CC1 | 25 nM | 100 nM | 19 nM | > 30000 nM | – |
| CCN(CCCO[N+](=O)[O-])Cc1cc(Nc2ccnc3cc(Cl)ccc23)ccc1O | 31 nM | 450 nM | 27 nM | 3300 nM | – |
| CCNCCCCC(CO[N+](=O)[O-])O[N+](=O)[O-] (stereo not given) | > 5000 nM | – | > 5000 nM | – | – |
| CCN(CCOc1no[n+]([O-])c1S(=O)(=O)c1ccccc1)Cc1cc(Nc2ccnc3cc(Cl)ccc23)ccc1O.Cl.Cl.Cl | 152 nM | 17 nM | 46 nM | 1000 nM | Activity [6]: Active; Activity [7]: Active; Activity [5]: Active; Survival [8]: 23%; Activity [9]: 72%; Activity [10]: 76%; Survival [11]: 8% |
| O=[N+]([O-])OCCN1CCNCC1 | > 5000 nM | – | > 5000 nM | – | – |
| O=[N+]([O-])OCC1CCN(Cc2cc(Nc3ccnc4cc(Cl)ccc34)ccc2O)CC1 | 28 nM | 100 nM | 19 nM | > 30000 nM | – |
| CCN(CCCCC(CO[N+](=O)[O-])O[N+](=O)[O-])Cc1cc(Nc2ccnc3cc(Cl)ccc23)ccc1O (stereo not given) | 21 nM | 220 nM | 38 nM | > 30000 nM | Activity [7]: Active; Activity [5]: Active; Survival [12]: inactive; Activity [13]: inactive |
| O=[N+]([O-])OCCCN1CCNCC1 | > 5000 nM | – | > 5000 nM | – | – |
| O=[N+]([O-])OCC1CCNCC1 | > 5000 nM | – | > 5000 nM | – | – |
| CN(C)CCCOc1no[n+]([O-])c1S(=O)(=O)c1ccccc1 | > 5000 nM | 14300 nM | > 5000 nM | > 10000 nM | – |
| CCN(CCOc1no[n+]([O-])c1-c1ccccc1)Cc1cc(Nc2ccnc3cc(Cl)ccc23)ccc1O | 24 nM | 1200 nM | 23 nM | > 10000 nM | – |
| CN(C)CCCOc1no[n+]([O-])c1-c1ccccc1 | 4940 nM | 30 nM | > 5000 nM | – | – |
| CCN(CCCCCCO[N+](=O)[O-])Cc1cc(Nc2ccnc3cc(Cl)ccc23)ccc1O | 28 nM | 450 nM | 31 nM | > 30000 nM | – |
| O=[N+]([O-])OCCC1CCNCC1 | > 5000 nM | – | > 5000 nM | – | – |
